According to article PMC3086141 (Circulation. Cardiovascular interventions, 2011):

Assays:
[1] = PCI patients; bolus of 1.0 mg/kg followed by infusion of 2.5 mg/kg/h; cited from earlier work
[2] = Quantification of bivalirudin concentration in plasma of PCI patients; format: in vivo; conditions: both, human, iv, Residual plasma drug levels two hours after discontinuation of infusion, 2 h POST, LC/MS/MS
Outline: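 Test compound given to 22 PCI patients as an IV bolus followed by continuous infusion. Plasma sampled at baseline, about 5 min post-bolus, 30 min into infusion (or at PCI end if earlier), and 5 min, 15 min and 2 h after infusion stopped. Levels measured by LC/MS/MS with a […] detection threshold. Data given as mean ± SD.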

Structure (SMILES): CC[C@H](C)[C@H](NC(=O)[C@H](CCC(=O)O)NC(=O)[C@H](CCC(=O)O)NC(=O)[C@H](Cc1ccccc1)NC(=O)[C@H](CC(=O)O)NC(=O)CNC(=O)[C@H](CC(N)=O)NC(=O)CNC(=O)CNC(=O)CNC(=O)CNC(=O)[C@@H]1CCCN1C(=O)[C@H](CCCNC(=N)N)NC(=O)[C@@H]1CCCN1C(=O)[C@H](N)Cc1ccccc1)C(=O)N1CCC[C@H]1C(=O)N[C@@H](CCC(=O)O)C(=O)N[C@@H](CCC(=O)O)C(=O)N[C@@H](Cc1ccc(O)cc1)C(=O)N[C@@H](CC(C)C)C(=O)O [bivalirudin]
- Mean steady-state bivalirudin plasma levels, original dosage [1]: 5.6 µM
- Terminal half-life, original dosage [1]: 25 min
- level at time molar [2]: 200 nM
